Experimental data of several laboratories.
Protocols differ between the studies behind these lines.
Target: Serine/threonine-protein kinase N1 (PKN1, Homo sapiens, UniProt Q16512)

The remaining binding of `C[C@@]1(Cc2ccc(C#N)cc2)C(=O)N(c2cc(Cl)cc(Cl)c2)c2ncc(C(=O)NC3(c4nc(C5CCC5)no4)CC3)n21` is reported as 100% (cell-free assay; competition with immobilised ligand; 1 µM).
`CS(=O)(=O)Nc1cccc(-c2csc(NC(=O)CSc3nc4nccnc4c(=O)n3CCc3ccccc3)n2)c1` gave an inhibition of -5% (enzyme activity; inhibitor; 10 µM).
`CCN1CCC2(CC1)NC(=O)c1c(c3ccc(Cl)c(Cl)c3n1C)C2C#N` (racemic) gave a ΔTm of 1 °C (thermal stability; DSF; 10 µM).
`O=C1Nc2ccc(Cl)cc2C1=Cc1cc(Cl)c(O)c(Cl)c1` has a remaining signal of 93% (cell-free assay; 0.5 µM).
`CN(C)C1CCN(CC#Cc2nn(C3CCCC3)c3nc(NCc4ccccc4)ncc23)C1` (centres unmarked) gave an inhibition of 1% (enzyme activity; inhibitor; FRET; 1 µM).
`C[C@@H](c1ccc2nccn2c1)n1nnc2ncc(-c3cnn(C)c3)nc21` has an activity vs control of 91% (enzyme activity; inhibitor; 1 µM).
`Nc1ncnc2occ(-c3ccc(NC(=O)Nc4cc(C(F)(F)F)ccc4F)cc3)c12` gave a remaining signal of 83% (cell-free assay; inhibitor; 20 µM).
The remaining binding of `C[C@H](NC(=O)c1cnc2n1[C@](C)(Cc1ccc(C#N)cc1)C(=O)N2c1cc(Cl)c(F)c(Cl)c1)C(=O)NC1(c2ccccn2)CC1` is reported as 100% (cell-free assay; competition with immobilised ligand; 1 µM).
For `COc1cccc2c(NCc3ccccc3)nc(-n3c(N)nc4ccccc43)nc12`, the inhibition was 0.9% (target engagement in cells; inhibitor; chemoproteomics; 20 mM).
The remaining binding of `CC(=O)C1=C(C)N(c2cccc(C(F)(F)F)c2)C(=O)N[C@@H]1c1ccc(C#N)nc1` is reported as 71.1% (cell-free assay; competition with immobilised ligand; 1 µM).
`COc1cc2c(Nc3ccc(Br)cc3F)ncnc2cc1OCC1CCN(C)CC1` gave a remaining signal of 103% (cell-free assay; 0.5 µM).
The ΔTm of `Cn1c2c(c3ccc(Cl)c(Cl)c31)C(C#N)C1(CCCC1)NC2=O` (centres unmarked) is reported as -0.5 °C (thermal stability; DSF; 10 µM).
For `COc1cc2ncnc(Nc3ccc(Oc4ccccc4)c(C)c3C)c2cc1OC`, the inhibition was 4% (enzyme activity; inhibitor; 1 µM).
The remaining activity of `Cc1sc(C(=O)NC2COC2)cc1-n1cc(NC(=O)Nc2c(F)cccc2Cl)cn1` is reported as 76.8% (enzyme activity; inhibitor; 10 µM).
`Nc1cc(N)c(N)cc1N` gave an activity vs control of 72% (enzyme activity; inhibitor; 1 µM).
`Cn1cncc1C1=CN(c2ncnc3[nH]cnc23)CCS1` has an inhibition of 18.8% (enzyme activity; inhibitor; radiometric; 50 nM).
With `Cn1c2c(c3ccc(Cl)c(Cl)c31)C(C#N)C1(CCOCC1)NC2=O` (centres unmarked) the ΔTm was 0.2 °C (thermal stability; DSF; 10 µM).
The remaining binding of `Cc1c(NC(=O)c2cc(C(N)=O)nc3cc(F)ccc23)c(C(F)(F)F)nn1Cc1ccc(C(C)(C)C)cc1` is reported as 100% (cell-free assay; competition with immobilised ligand; 1 µM).
With `Cn1c2c(Cl)c(Cl)ccc2c2cc[nH]c(=O)c21` the ΔTm was 0.9 °C (thermal stability; DSF; 10 µM).
The remaining binding of `Cc1c[nH]c2nccc(Oc3c(F)cc(Nc4cc(Cl)nc(N)n4)cc3F)c12` is reported as 72% (cell-free assay; competition with immobilised ligand; 0.1 µM).
With `CC(C)(C)c1nc(-c2cccc(NS(=O)(=O)c3c(F)cccc3F)c2F)c(-c2ccnc(N)n2)s1` the remaining activity was 101% (enzyme activity; inhibitor; radiometric; 1 µM).
The remaining binding of `CCCOc1ccc([C@H]2[C@H](C(=O)O)[C@@H](c3ccc4c(c3)OCO4)CN2CC(=O)Nc2c(CC)cccc2CC)cc1` is reported as 87% (cell-free assay; competition with immobilised ligand; 1 µM).
For `C[C@H]1CCN(c2nccc(-c3cnn4ncccc34)n2)C1`, the remaining binding was 100% (binding; 1 µM).
`Cc1cc(F)c(Nc2ncnc3cc(OCc4ccccc4)ccc23)cc1O.Cl` has an activity vs control of 89% (enzyme activity; inhibitor; 1 µM).
With `C#Cc1cccc(Nc2ncnc3cc(OCCOC)c(OCCOC)cc23)c1` the remaining signal was 108% (cell-free assay; 0.5 µM).
For `CO[C@@H](C)Cn1c(=O)n(C)c2cnc3ccc(-c4cncc(C(C)(C)O)c4)cc3c21`, the activity vs control was 94% (enzyme activity; inhibitor; 1 µM).
The remaining signal of `O=C1NC(=O)c2cc(Nc3ccc(F)cc3)c(Nc3ccc(F)cc3)cc21` is reported as 97.7% (cell-free assay; 0.5 µM).
With `COc1cc(Cl)c(C(=O)N[C@@H](CN[C@H]2CC[C@@H](N)CC2)Cc2ccc(C#N)cc2)cc1-c1ccc(CN[C@H](C)c2ccc(C)cc2)o1` the remaining activity was 108% (enzyme activity; inhibitor; 1 µM).
The remaining binding of `CS(=O)(=O)N1CCCC(NC(=O)[C@H](CCC2CCCCC2)NC(=O)c2ccc(CNc3ncnc4c3nnn4-c3ccccc3)cc2)C1` (some centres unmarked) is reported as 98% (cell-free assay; competition with immobilised ligand; 0.1 µM).
`COc1ccc(-c2cc3nccn3c(Nc3ncccc3C(N)=O)n2)cc1OC.Cl` has an activity vs control of 50% (enzyme activity; inhibitor; 1 µM).
`O=C(NCc1ncc(C(F)(F)F)cc1Cl)c1ccc2c(c1)C1(CCS(=O)(=O)CC1)[C@@H](C1CC1)N2S(=O)(=O)c1ccc(F)cc1` gave a remaining binding of 100% (cell-free assay; competition with immobilised ligand; 1 µM).
`Cc1ccc(C(=O)Nc2ccc(CN3CCN(C)CC3)c(C(F)(F)F)c2)cc1C#Cc1cnc2cccnn12` gave a remaining activity of 100% (enzyme activity; inhibitor; 23.5 nM).
With `O=c1c(O)c(-c2ccc(O)c(O)c2)oc2cc(O)cc(O)c12` the activity vs control was 69% (enzyme activity; inhibitor; 1 µM).
For `c1ccc(CNc2nc(N3CCOc4ccccc43)nc3c2CCCC3)cc1`, the inhibition was 1.6% (target engagement in cells; inhibitor; chemoproteomics; 20 mM).
For `CC(=O)c1cnc2ccc(-c3cc(Cl)c(O)c(Cl)c3)nc2c1N[C@H]1CC[C@H](CN(C)C)CC1`, the activity vs control was 0% (enzyme activity; inhibitor; 1 µM).
`COc1cc(-c2cc(-c3ccc(N4CCNCC4)cc3)cnc2C)cc(OC)c1OC` has an inhibition of 6% (enzyme activity; inhibitor; 1 µM).
With `CC(=O)c1c(C)c2cnc(Nc3ccc(N4CCNCC4)cn3)nc2n(C2CCCC2)c1=O.Cl` the activity vs control was 96% (enzyme activity; inhibitor; 1 µM).
`COc1cc2ncnc(Nc3ccc(F)c(Cl)c3)c2cc1OCCCN1CCOCC1` gave a remaining signal of 105% (cell-free assay; 0.5 µM).
